According to ChEMBL document CHEMBL1629465, “Efficient synthesis of novel 1,2,4-triazole fused acyclic and 21-28 membered macrocyclic and/or lariat macrocyclic oxaazathia crown compounds with potential antimicrobial activity” (2010):
Converted amounts (≈) assume the structure as drawn.

Experiments:
Assay type in all cases: functional
Escherichia coli [1] = experiment: Antimicrobial activity against Escherichia coli RCMB 103001 at 1 mg/ml by agar diffusion technique; settings: read-out: DIZ
Procedure, shortened: (§1)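 Agar well diffusion. Test compounds and reference standard drugs were diluted to 5.0, 2.5 and 1.0 mg/mL and applied to 0.6 cm wells. Inhibition zone beyond the control was scored as 0 (no inhibition), + (0.1–0.5 cm), ++ (0.6–1.0 cm) or +++ (1.0–1.5 cm).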

Staphylococcus aureus [2] = experiment: Antimicrobial activity against Staphylococcus aureus RCMB 106001 at 2.5 mg/ml by agar diffusion technique; settings: read-out: DIZ; procedure, shortened: as §1
Staphylococcus aureus [3] = experiment: Antimicrobial activity against Staphylococcus aureus RCMB 106001 at 1 mg/ml by agar diffusion technique; settings: read-out: DIZ; procedure, shortened: as §1
[4] = system: Syncephalastrum racemosum; experiment: Antimicrobial activity against Syncephalastrum racemosum RCMB 016001 at 2.5 mg/ml by agar diffusion technique; settings: read-out: DIZ; procedure, shortened: as §1
Pseudomonas aeruginosa [5] = experiment: Antimicrobial activity against Pseudomonas aeruginosa RCMB 102002 at 2.5 mg/ml by agar diffusion technique; settings: read-out: DIZ; procedure, shortened: as §1
Escherichia coli [6] = experiment: Antimicrobial activity against Escherichia coli RCMB 103001 by twofold serial dilution method
Procedure, shortened: (§2)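 MIC was determined by further twofold serial dilution across twelve levels, from 1000 down to 0.49. Strains were the same bacterial, yeast and fungal RCMB isolates used in the diffusion screen.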

Bacillus subtilis [7] = experiment: Antimicrobial activity against Bacillus subtilis RCMB 101001 at 1 mg/ml by agar diffusion technique; settings: read-out: DIZ; procedure, shortened: as §1
Aspergillus fumigatus [8] = experiment: Antimicrobial activity against Aspergillus fumigatus RCMB 002008 by twofold serial dilution method; procedure, shortened: as §2
Pseudomonas aeruginosa [9] = experiment: Antimicrobial activity against Pseudomonas aeruginosa RCMB 102002 at 1 mg/ml by agar diffusion technique; settings: read-out: DIZ; procedure, shortened: as §1
Aspergillus fumigatus [10] = experiment: Antimicrobial activity against Aspergillus fumigatus RCMB 002008 at 2.5 mg/ml by agar diffusion technique; settings: read-out: DIZ; procedure, shortened: as §1
Candida albicans [11] = experiment: Antimicrobial activity against Candida albicans RCMB 005003 at 2.5 mg/ml by agar diffusion technique; settings: read-out: DIZ; procedure, shortened: as §1
Penicillium italicum [12] = experiment: Antimicrobial activity against Penicillium italicum RCMB 001018 at 2.5 mg/ml by agar diffusion technique; settings: read-out: DIZ; procedure, shortened: as §1
[13] = system: Syncephalastrum racemosum; experiment: Antimicrobial activity against Syncephalastrum racemosum RCMB 016001 by twofold serial dilution method; procedure, shortened: as §2
Aspergillus fumigatus [14] = experiment: Antimicrobial activity against Aspergillus fumigatus RCMB 002008 at 1 mg/ml by agar diffusion technique; settings: read-out: DIZ; procedure, shortened: as §1
Staphylococcus aureus [15] = experiment: Antimicrobial activity against Staphylococcus aureus RCMB 106001 at 5 mg/ml by agar diffusion technique; settings: read-out: DIZ; procedure, shortened: as §1
Penicillium italicum [16] = experiment: Antimicrobial activity against Penicillium italicum RCMB 001018 at 1 mg/ml by agar diffusion technique; settings: read-out: DIZ; procedure, shortened: as §1
Bacillus subtilis [17] = experiment: Antimicrobial activity against Bacillus subtilis RCMB 101001 by twofold serial dilution method; procedure, shortened: as §2
Bacillus subtilis [18] = experiment: Antimicrobial activity against Bacillus subtilis RCMB 101001 at 2.5 mg/ml by agar diffusion technique; settings: read-out: DIZ; procedure, shortened: as §1
Candida albicans [19] = experiment: Antimicrobial activity against Candida albicans RCMB 005003 at 5 mg/ml by agar diffusion technique; settings: read-out: DIZ; procedure, shortened: as §1
Candida albicans [20] = experiment: Antimicrobial activity against Candida albicans RCMB 005003 at 1 mg/ml by agar diffusion technique; settings: read-out: DIZ; procedure, shortened: as §1
Escherichia coli [21] = experiment: Antimicrobial activity against Escherichia coli RCMB 103001 at 2.5 mg/ml by agar diffusion technique; settings: read-out: DIZ; procedure, shortened: as §1
Pseudomonas aeruginosa [22] = experiment: Antimicrobial activity against Pseudomonas aeruginosa RCMB 102002 at 5 mg/ml by agar diffusion technique; settings: read-out: DIZ; procedure, shortened: as §1
[23] = system: Syncephalastrum racemosum; experiment: Antimicrobial activity against Syncephalastrum racemosum RCMB 016001 at 1 mg/ml by agar diffusion technique; settings: read-out: DIZ; procedure, shortened: as §1
Penicillium italicum [24] = experiment: Antimicrobial activity against Penicillium italicum RCMB 001018 by twofold serial dilution method; procedure, shortened: as §2

MIC (Escherichia coli [6]): 250 µg/mL (≈ 384 µM) | MIC (Escherichia coli [6]; Escherichia coli, RCMB 103001, read-out: MIC): 250 µg/mL (≈ 384 µM) | MIC (Aspergillus fumigatus [8]): 250 µg/mL (≈ 384 µM) | MIC (Aspergillus fumigatus [8]; Aspergillus fumigatus, RCMB 002008, read-out: MIC): 250 µg/mL (≈ 384 µM) | MIC [13]: 250 µg/mL (≈ 384 µM) | MIC ([13]; Syncephalastrum racemosum, RCMB 016001, read-out: MIC): 250 µg/mL (≈ 384 µM) | MIC (Bacillus subtilis [17]): 250 µg/mL (≈ 384 µM) | MIC (Bacillus subtilis [17]; Bacillus subtilis, RCMB 101001, read-out: MIC): 250 µg/mL (≈ 384 µM) | MIC (Penicillium italicum [24]): 250 µg/mL (≈ 384 µM)
SMILES: OC(COc1ccccc1/C=N\n1c(-c2cccnc2)n[nH]c1=S)COc1ccccc1/C=N\n1c(-c2cccnc2)n[nH]c1=S
zone of inhibition at 1000 µg/mL (Escherichia coli [1]): 0 mm | zone of inhibition at 2500 µg/mL (Staphylococcus aureus [2]): 0 mm | zone of inhibition at 1000 µg/mL (Staphylococcus aureus [3]): 0 mm | zone of inhibition at 2500 µg/mL [4]: 1 mm | zone of inhibition at 2500 µg/mL (Pseudomonas aeruginosa [5]): 0 mm | zone of inhibition at 1000 µg/mL (Bacillus subtilis [7]): 1 mm | zone of inhibition at 1000 µg/mL (Pseudomonas aeruginosa [9]): 0 mm | zone of inhibition at 2500 µg/mL (Aspergillus fumigatus [10]): 0 mm | zone of inhibition at 2500 µg/mL (Candida albicans [11]): 0 mm | zone of inhibition at 2500 µg/mL (Penicillium italicum [12]): 6 mm | zone of inhibition at 1000 µg/mL (Aspergillus fumigatus [14]): 0 mm | zone of inhibition at 5000 µg/mL (Staphylococcus aureus [15]): 0 mm | zone of inhibition at 1000 µg/mL (Penicillium italicum [16]): 6 mm | zone of inhibition at 2500 µg/mL (Bacillus subtilis [18]): 1 mm | zone of inhibition at 5000 µg/mL (Candida albicans [19]): 0 mm | zone of inhibition at 1000 µg/mL (Candida albicans [20]): 0 mm | zone of inhibition at 2500 µg/mL (Escherichia coli [21]): 1 mm | zone of inhibition at 5000 µg/mL (Pseudomonas aeruginosa [22]): 0 mm | zone of inhibition at 1000 µg/mL [23]: 0 mm
